We go through three compounds from ChEMBL document CHEMBL3297682, “Synthesis and anticancer activity of γ-(triazolyl ethylidene)butenolides and polyfunctional pyrrolinones” (Eur J Med Chem, 2014).

The test system of assay [1] is MCF7. Kind of assay: Induction of cell cycle arrest in human MCF7 cells assessed as accumulation at subG1 phase at IC50 concentration measured after 24 hrs by propidium iodide staining based flow cytometry. The assay is classed as functional. In outline: (§1)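 1×10^6 cells seeded in six-well plates and treated 24 h. Floating and trypsinized adherent cells pooled and fixed in 70% ethanol. Cells washed in PBS, then stained 30 min at room temperature in the dark with 30 µg/mL propidium iodide in PBS containing RNase A. DNA content measured by flow cytometry.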

In assay [2] the test system is MDA-MB-231. Kind of assay: Antiproliferative activity against human MDA-MB-231 cells after 24 hrs by MTT assay. The class given is functional, cell-based. The settings on record: MDA-MB-231, 24 h. Put shortly: (§2)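 1×10^4 cells/well seeded in DMEM with 10% FBS and antibiotic-antimycotic, grown 24 h at 37 °C under 5% CO2. Compounds diluted in phenol red-free DMEM with 2% FBS and given for 24 h, with vehicle control. MTT (5 mg/mL, 20 µL) added for 3 h. Formazan dissolved in DMSO, absorbance read at 570 nm. IC50 is the concentration giving 50% growth inhibition.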

Assay [3] has as its system U-937. The experiment in a line: Antiproliferative activity against human U937 cells after 24 hrs by MTT assay. The class given is functional, cell-based. The note with it: U-937, 24 h. In outline:
as §2
For orientation: Tetrazolium assays rely on reduction of a dye to a coloured formazan, in cell work by metabolically active cells.

The test system of assay [4] is PC-3. Kind of assay: Induction of cell cycle arrest in human PC3 cells assessed as accumulation at subG1 phase at IC50 concentration measured after 24 hrs by propidium iodide staining based flow cytometry. The assay is classed as functional. Put shortly: as §1
In general terms: Flow cytometry measures light scatter and fluorescence of single cells or particles in a stream.

The subject of assay [5] is U-937. The experiment in a line: Induction of cell cycle arrest in human U937 cells assessed as accumulation at subG1 phase at IC50 concentration measured after 24 hrs by propidium iodide staining based flow cytometry. The assay is classed as functional. In outline: as §1
Assay [6] has as its system HCT-116. Kind of assay: Antiproliferative activity against human HCT116 cells after 24 hrs by MTT assay. The class given is functional, cell-based. The note with it: HCT-116, 24 h. In outline: as §2
Assay [7] relates to PC-3. Kind of assay: Antiproliferative activity against human PC3 cells after 24 hrs by MTT assay. The settings on record: PC-3, 24 h. The class given is functional, cell-based. In outline:
as §2

Assay [8] concerns MCF7. Kind of assay: Antiproliferative activity against human MCF7 cells after 24 hrs by MTT assay. The class given is functional, cell-based. The note with it: MCF7, 24 h. Put shortly: as §2
Assay [9] deals with MDA-MB-231. The experiment in a line: Induction of reactive oxygen species production in human MDA-MB-231 cells after 24 hrs by DCFH-DA dye based flow cytometry. The assay is classed as functional, cell-based. Put shortly: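 MDA-MB-231 cells (1×10^6) seeded 24 h in six-well plates, then treated 24 h. Cells harvested, washed in PBS and fixed in absolute methanol. Cells resuspended in PBS with 15 µg/mL DCFH-DA for 30 min in the dark, then pelleted, taken up in PBS, and fluorescence read by flow cytometry.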

A further assay has as its system HEK293. Kind of assay: Cytotoxicity against human HEK293 cells after 24 hrs by MTT assay. The assay is classed as cell-based. The note with it: HEK293, 24 h. Put shortly: as §2
The subject of assay [10] is HCT-116. The experiment in a line: Induction of cell cycle arrest in human HCT116 cells assessed as accumulation at subG1 phase at IC50 concentration measured after 24 hrs by propidium iodide staining based flow cytometry. The class given is functional. In outline: as §1
The subject of assay [11] is MDA-MB-231. The experiment in a line: Induction of cell cycle arrest in human MDA-MB-231 cells assessed as accumulation at subG1 phase at IC50 concentration measured after 24 hrs by propidium iodide staining based flow cytometry. The class given is functional. In outline:
as §1

Assay [12] has as its system MDA-MB-231. Kind of assay: Induction of apoptosis in human MDA-MB-231 cells assessed as early apoptotic cells measured after 24 hrs by Annexin-V/PI staining based flow cytometry (reference value: 11.31%). The assay is classed as functional.
The subject of assay [13] is MDA-MB-231. Kind of assay: Induction of apoptosis in human MDA-MB-231 cells assessed as late apoptotic cells at 22 uM measured after 24 hrs by Annexin-V/PI staining based flow cytometry (reference value: 6.11%). The class given is functional. In outline: (§3)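 MDA-MB-231 cells (1×10^6) seeded in six-well plates, grown overnight, then exposed 24 h to 11 or 22 µM. Cells trypsinized, washed in PBS, stained with Annexin-V-FITC and propidium iodide using a kit, and analysed by flow cytometry. Compared with untreated vehicle control.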

Assay [14] deals with MDA-MB-231. The experiment in a line: Induction of apoptosis in human MDA-MB-231 cells assessed as viable cells compound treated 1 hr post 10 mM ROS inhibitor NAC addition measured after 24 hrs by Annexin-V/PI staining based flow cytometry (reference value: 84.94%). The class given is functional.
The subject of assay [15] is MDA-MB-231. Kind of assay: Induction of apoptosis in human MDA-MB-231 cells assessed as necrotic cells at 22 uM measured after 24 hrs by Annexin-V/PI staining based flow cytometry (reference value: 2.24%). The assay is classed as functional. Put shortly:
as §3

Assay [16] has as its system MDA-MB-231. The experiment in a line: Induction of apoptosis in human MDA-MB-231 cells assessed as necrotic cells measured after 24 hrs by Annexin-V/PI staining based flow cytometry (reference value: 0.84%). The class given is functional.
The subject of assay [17] is MDA-MB-231. The experiment in a line: Induction of apoptosis in human MDA-MB-231 cells assessed as early apoptotic cells at 22 uM measured after 24 hrs by Annexin-V/PI staining based flow cytometry (reference value: 19.77%). The assay is classed as functional. Put shortly: as §3
In assay [18] the test system is MDA-MB-231. Kind of assay: Induction of apoptosis in human MDA-MB-231 cells assessed as early apoptotic cells at 11 uM measured after 24 hrs by Annexin-V/PI staining based flow cytometry (reference value: 19.77%). The class given is functional. In outline:
as §3

The test system of assay [19] is MDA-MB-231. The experiment in a line: Induction of apoptosis in human MDA-MB-231 cells assessed as early apoptotic cells compound treated 1 hr post 10 mM ROS inhibitor NAC addition measured after 24 hrs by Annexin-V/PI staining based flow cytometry (reference value: 11.31%). The class given is functional.
Assay [20] deals with MDA-MB-231. The experiment in a line: Increase in phosphorylated p38 level in human MDA-MB-231 cells after 24 hrs by western blot analysis. The assay is classed as functional, cell-based. Put shortly: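 MDA-MB-231 cells (1×10^6) seeded 24 h, then treated 24 h at 11 and 22 µM. Cells lysed in ice-cold RIPA and protein measured by Bradford. 40 µg protein run on SDS-PAGE and transferred to PVDF. Membranes blocked with 1% BSA, probed overnight at 4 °C for p-p38 and total p38, then with HRP secondary for 2 h.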
For orientation: In western blotting, separated proteins are transferred to a membrane and probed.

Assay [21] deals with MDA-MB-231. The experiment in a line: Induction of apoptosis in human MDA-MB-231 cells assessed as viable cells at 22 uM measured after 24 hrs by Annexin-V/PI staining based flow cytometry (reference value: 71.87%). The assay is classed as functional. The note with it: MDA-MB-231, 24 h, read-out: Activity. In outline:
as §3

In assay [22] the test system is MDA-MB-231. Kind of assay: Induction of apoptosis in human MDA-MB-231 cells assessed as late apoptotic cells compound treated 1 hr post 10 mM ROS inhibitor NAC addition measured after 24 hrs by Annexin-V/PI staining based flow cytometry (reference value: 2.91%). The class given is functional.
For assay [23], the system named is MDA-MB-231. Kind of assay: Effect on phosphorylated p38 level in human MDA-MB-231 cells at 11 uM after 24 hrs by western blot analysis pretreated with ROS inhibitor NAC. The assay is classed as functional, cell-based. In outline:
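MDA-MB-231 cells pretreated with NAC, then exposed to compound at 11 µM for 24 h. Lysates in RIPA quantified by Bradford. 40 µg protein resolved by SDS-PAGE and blotted to PVDF. Membranes blocked with 1% BSA, probed overnight at 4 °C for phospho-p38 and p38, then with HRP secondary.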

In assay [24] the test system is MDA-MB-231. The experiment in a line: Induction of apoptosis in human MDA-MB-231 cells assessed as necrotic cells at 11 uM measured after 24 hrs by Annexin-V/PI staining based flow cytometry (reference value: 2.24%). The class given is functional. Put shortly:
as §3

Assay [25] deals with MDA-MB-231. Kind of assay: Induction of apoptosis in human MDA-MB-231 cells assessed as necrotic cells measured compound treated 1 hr post 10 mM ROS inhibitor NAC addition measured after 24 hrs by Annexin-V/PI staining based flow cytometry (reference value: 0.84%). The class given is functional.
For assay [26], the system named is MDA-MB-231. Kind of assay: Induction of apoptosis in human MDA-MB-231 cells assessed as late apoptotic cells at 11 uM measured after 24 hrs by Annexin-V/PI staining based flow cytometry (reference value: 6.11%). The assay is classed as functional. Put shortly:
as §3

The subject of assay [27] is MDA-MB-231. The experiment in a line: Induction of apoptosis in human MDA-MB-231 cells assessed as viable cells at 11 uM measured after 24 hrs by Annexin-V/PI staining based flow cytometry (reference value: 71.87%). The note with it: MDA-MB-231, 24 h, read-out: Activity. The assay is classed as functional. Put shortly:
as §3

The subject of assay [28] is MDA-MB-231. The experiment in a line: Induction of apoptosis in human MDA-MB-231 cells assessed as viable cells measured after 24 hrs by Annexin-V/PI staining based flow cytometry (reference value: 84.94%). The class given is functional.
Assay [29] relates to MDA-MB-231. Kind of assay: Induction of apoptosis in human MDA-MB-231 cells assessed as late apoptotic cells measured after 24 hrs by Annexin-V/PI staining based flow cytometry (reference value: 2.91%). The assay is classed as functional.

pIC50: −log10 of the molar value. Activity calls are given as the source filed them. No cut-off for these calls is given here.

The term pIC50 denotes −log10 of the IC50, conventionally taken in molar units. Low values mean a large IC50, high ones a small IC50.

Take `COC1=C(OC)C(O)(CCn2cc(-c3ccccc3)nn2)NC1=O` (centres undefined): the result with MCF7 [1], with PC-3 [4], with U-937 [5], with MDA-MB-231 [9], in the assay with HCT-116 [10] and in the assay on MDA-MB-231 [11] was Active. The pIC50 in the assay with MDA-MB-231 [2] was 4.74; in the assay on U-937 [3], 4.69; in the assay on HCT-116 [6], 4.33; in the assay on PC-3 [7], 4.45; in the assay with MCF7 [8] it was 4.65; in the assay on HEK293, 4.21.
On to `COC1=C(OC)C(O)(CCn2cc(-c3ccc(C(C)(C)C)cc3)nn2)NC1=O` (centres undefined), for which the Activity is recorded as 32.05% in the assay with MDA-MB-231 [12]; 6.95% with MDA-MB-231 [13]; 81.36% in the assay on MDA-MB-231 [14]; 2.35% in the assay with MDA-MB-231 [15]; 0.76% in the assay on MDA-MB-231 [16]; 41.92% in the assay on MDA-MB-231 [17]. The Activity was 27.35% in the assay with MDA-MB-231 [18]; 13.91% in the assay with MDA-MB-231 [19]; “Dose-dependent effect” in the assay with MDA-MB-231 [20]; 3.61% in the assay with MDA-MB-231 [22]; 1.48% in the assay on MDA-MB-231 [24]; 1.112% in the assay with MDA-MB-231 [25]. Further, the Activity with MDA-MB-231 [26] worked out at 3.38%; in the assay on MDA-MB-231 [28], 56.21%; with MDA-MB-231 [29], 10.98%. Besides, the outcome with MCF7 [1], in the assay on PC-3 [4], in the assay with U-937 [5], in the assay with MDA-MB-231 [9], in the assay with HCT-116 [10] and in the assay with MDA-MB-231 [11] was Active. In addition, the pIC50 in the assay on MDA-MB-231 [2] was 4.95; in the assay with U-937 [3], below 4.00; in the assay on HCT-116 [6] it was 4.30; with PC-3 [7], 4.52; in the assay on MCF7 [8], below 4.00; with HEK293, 4.21. In addition, the viability at 22 µM in the assay with MDA-MB-231 [21] came to 48.8%. Besides, in the assay with MDA-MB-231 [23], the outcome was inactive. The viability at 11 µM in the assay with MDA-MB-231 [27] is 67.8%.
In the case of `O=C1NC(O)(CCn2cc(-c3ccccc3)nn2)C(OCc2ccccc2)=C1OCc1ccccc1` (centres undefined), the outcome in the assay on MCF7 [1], in the assay with PC-3 [4], with U-937 [5], in the assay on MDA-MB-231 [9], in the assay with HCT-116 [10] and in the assay on MDA-MB-231 [11] was Active. For the same compound, the pIC50 in the assay with MDA-MB-231 [2] was 4.68; in the assay on U-937 [3], 4.67; with HCT-116 [6], 4.27; in the assay on PC-3 [7], below 4.00; in the assay with MCF7 [8] it was 4.69; in the assay on HEK293 it was below 4.00.
